In ChEMBL document CHEMBL1140766, “SAR of a series of anti-HSV-1 acridone derivatives, and a rational acridone-based design of a new anti-HSV-1 3H-benzo[b]pyrazolo[3,4-h]-1,6-naphthyridine series” (Bioorg Med Chem, 2008):
Activity calls are given as the source filed them. No cut-off for these calls is given here.

Columns and labels:
Human alphaherpesvirus 1 [1] = experiment: Antiviral activity against acyclovir-resistant HSV1 AR29 replication in Vero cells after 72 hrs; type: functional; conditions: for EC50: Human alphaherpesvirus 1, AR29, Vero, read-out: ED50 (the source's name)
[2] = Cytotoxicity against african green monkey Vero cells assessed as cell viability after 72 hrs by MTT assay; type: cell-based; conditions: chlorocebus sabaeus
Human alphaherpesvirus 1 [3] = experiment: Antiviral activity against acyclovir-resistant HSV1 AR29 replication in Vero cells at 50 uM after 72 hrs; type: functional; conditions: for inhibition at 50 µM: Human alphaherpesvirus 1, AR29, Vero
Outline: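 Confluent Vero monolayers (DMEM, 5% FCS, 37 C, 5% CO2) infected with HSV-1 AR-29 at m.o.i. 1, 0.1, 0.01 or 0.001 for 1 h at 37 C. Cells were PBS-washed, then given medium with or without compound at 50 µM. At 72 h, titer was read as TCID50/mL by end-point dilution (Reed–Muench). % inhibition came from treated versus mock-treated infected titers. Acyclovir 50 µM served as control. Duplicates, ≥3 experiments.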

Human alphaherpesvirus 1 [4] = experiment: Antiviral activity against acyclovir-resistant HSV1 AR29 replication in Vero cells at >50 uM after 72 hrs; type: functional

Structure (SMILES) | EC50 (Human alphaherpesvirus 1 [1]) | CC50 at 72 h [2] | inhibition at 50 µM (Human alphaherpesvirus 1 [3]) | other results
Cc1cccc2c(O)c3c(O)cc(O)cc3nc12 | 8 µM |  |  | 
O=c1c2ccc(Cl)cc2[nH]c2cc(O)cc(O)c12 | 10 µM |  |  | 
Nc1nc2c(ncn2COCCO)c(=O)[nH]1 [ACYCLOVIR] |  | 126 µM |  | 
COc1ccc2nc3c(cnc4c3cnn4-c3ccccc3)c(Cl)c2c1 |  | 640 µM | 68% | 
Cc1nn(-c2ccccc2)c2ncc3c(Cl)c4cccc(Cl)c4nc3c12 |  |  | 100% | 
COc1cccc2c(O)c3c(O)cc(O)cc3nc12 | 2.2 µM |  |  | 
O=c1c2cccc(Cl)c2[nH]c2cc3ccccc3c(O)c12 |  |  |  | Activity (Human alphaherpesvirus 1 [1]): inactive
O=c1c2ccccc2[nH]c2c1cnc1c2cnn1-c1ccccc1 |  | 640 µM | 74% | 
Cc1nn(-c2ccccc2)c2ncc3c(Cl)c4cc(Cl)ccc4nc3c12 |  | 640 µM | 39% | 
Cc1cc(O)c2c(=O)c3cccc(Cl)c3[nH]c2c1 |  |  |  | Activity (Human alphaherpesvirus 1 [1]): inactive
COc1cc(O)c2c(=O)c3cccc(Cl)c3[nH]c2c1 | > 50 µM |  |  | Inhibition (Human alphaherpesvirus 1 [4]): 6%
O=c1c2cccc(Cl)c2[nH]c2cc(O)cc(O)c12 | 4 µM |  |  | 
O=c1c2cc(Cl)ccc2[nH]c2cc(O)cc(O)c12 | 16 µM |  |  | 
Cc1cccc2c(Cl)c3cnc4c(c(C)nn4-c4ccccc4)c3nc12 |  | 640 µM | 66% | 
O=c1c2ccccc2[nH]c2cc(O)cc(O)c12 | 45 µM |  |  | 
Cc1ccc2[nH]c3c(cnc4c3cnn4-c3ccccc3)c(=O)c2c1 |  | 640 µM | 92% | 
Cc1ccc2nc3c(cnc4c3cnn4-c3ccccc3)c(Cl)c2c1 |  | 640 µM | 82% | 
Cc1nn(-c2ccccc2)c2ncc3c(Cl)c4ccccc4nc3c12 |  |  | 70% | 
Cc1ccc2nc3c(cnc4c3c(C)nn4-c3ccccc3)c(Cl)c2c1 |  |  |  | Activity (Human alphaherpesvirus 1 [3]): inactive
O=c1c2c(O)cc(O)cc2[nH]c2cccc(Cl)c12 | 10 µM |  |  | 
